The source of these data is ChEMBL document CHEMBL3352141, “Carboline- and phenothiazine-derivated heterocycles as potent SIGMA-1 protein ligands” (Eur J Med Chem, 2015).

Structures are written as SMILES.

Assay [1] has as its system Jurkat. The experiment in a line: Selectivity index, ratio of Ki for human sigma 2 receptor in human Jurkat cell membranes to Ki for human sigma 1 receptor in human Jurkat cell membranes. It counts as cell-based. The essentials: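 The ratio divides sigma-2 Ki by sigma-1 Ki, both measured on Jurkat membranes. Sigma-2 used 25 nM [3H]-DTG with (+)-pentazocine masking, 1 h at room temperature. Sigma-1 used 15 nM [3H](+)-pentazocine, 2 h at 37 °C. Both assays ran in 5 mM Tris/HCl, pH 7.4, with filtration and scintillation read-out.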

Assay [2] is described as follows: Cytotoxicity against human SH-SY5Y cells after 72 hrs by MTT assay. It counts as cell-based. The essentials:
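SH-SY5Y neuroblastoma cells were grown in DMEM with 2 mM L-glutamine, streptomycin, 100 IU/mL penicillin, 1 mM non-essential amino acids and 10% heat-inactivated FBS at 37 °C under 5% CO2. Cells were seeded at 2000 per well and serum-starved 24 h, then exposed to a concentration series in <0.1% DMSO. Viability was read by colorimetric MTT. IC50 is the mean of 2–3 independent experiments.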
A general note: Tetrazolium dyes change colour on reduction, which living cells bring about.

Assay [3] deals with Sigma non-opioid intracellular receptor 1 (Homo sapiens, UniProt Q99720). The experiment in a line: Displacement of [3H](+)-pentazocine from human sigma 1 receptor in human Jurkat cell membranes incubated for 2 hrs by liquid scintillation counting. On the technique in general: Displacement assays read how much labelled ligand stays bound in the presence of the test substance.

A short description of assay [4]: Displacement of [3H]-DTG from human sigma 2 receptor in human Jurkat cell membranes incubated for 1 hr by liquid scintillation counting. The essentials:
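Competition binding on Jurkat cell membranes (10–20 µg protein per tube) with 25 nM [3H]-DTG, plus (+)-pentazocine to saturate sigma-1 sites, across a range of test concentrations. Incubation was 1 h at room temperature in 5 mM Tris/HCl, pH 7.4. Bound ligand was separated by rapid GF/B filtration with ice-cold NaCl washes and counted by liquid scintillation. Nonspecific binding was measured under similar conditions.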

Assay [5] in a line: Selectivity index, ratio of IC50 for human SH-SY5Y cells to Ki for human sigma 1 receptor in human Jurkat cell membranes.
Assay [6] is described as follows: Displacement of [3H]-DTG from rat cerebral cortex membrane sigma 2 receptor incubated for 1 hr by liquid scintillation counting. The class given is tissue-based.
For assay [7], the system named is Jurkat. The experiment in a line: Selectivity index, ratio of Ki for sigma 2 receptor in rat cerebral cortex membranes to Ki for human sigma 1 receptor in human Jurkat cell membranes. It counts as cell-based.

A word on the IC50: it is the midpoint of a concentration-inhibition curve. By Ki is commonly meant the dissociation constant of the complex between target and ligand, obtained from inhibition or displacement.

Sequence of Sigma non-opioid intracellular receptor 1 (Q99720 whole entry): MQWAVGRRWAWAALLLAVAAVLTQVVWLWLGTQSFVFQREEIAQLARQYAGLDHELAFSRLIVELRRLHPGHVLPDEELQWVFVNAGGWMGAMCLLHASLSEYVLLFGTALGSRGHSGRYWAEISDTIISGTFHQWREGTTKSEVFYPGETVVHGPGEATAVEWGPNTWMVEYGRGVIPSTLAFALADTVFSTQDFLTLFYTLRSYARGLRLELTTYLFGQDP

With `c1ccc(C2c3[nH]c4ccccc4c3CCN2CCCN2CCCC2)cc1` (stereo unspecified), the Ratio Ki in the assay with Jurkat [1] was found to be 9. In assay [2], it took 47800 nM to reach half-maximal inhibition (IC50). Further, the inhibitory constant (Ki) in assay [3] is 36 nM; in assay [4] it was 310 nM. In addition, the “Selectivity Index” value in assay [5] stood at 1328.

For `CN(CCCN1CCc2oc3ccccc3c2C1)CCc1ccccc1`, the Ratio Ki in the assay on Jurkat [1] was 31. Further, in assay [2], the IC50 amounted to 25400 nM. The inhibition constant (Ki) in assay [3] amounted to 2.5 nM; in assay [4], 78 nM. In addition, the “Selectivity Index” value in assay [5] is recorded as 10160.

With `CN(CCCN1c2ccccc2Sc2ccccc21)Cc1ccccc1`, in the assay with Jurkat [1], the Ratio Ki was 10. This molecule displayed an IC50 in assay [2] of 17100 nM. In addition, the figures for the Ki in assay [3] and in assay [4] were 28 nM and 280 nM, respectively. Also, the “Selectivity Index” value in assay [5] is 611.

As to `CN(CCCN1C(=O)[C@@H]2Cc3ccccc3CN2C1=O)Cc1ccccc1`, the Ki in assay [6] and in assay [4] was 496 nM throughout. The molecule further came in with an IC50 in assay [2] of over 100000 nM.

With `c1ccc2c(c1)CN(CCCN1c3ccccc3Oc3ccccc31)C2`, the Ratio Ki in the assay on Jurkat [1] is under 1. In assay [2], the IC50 is 11000 nM. In addition, the Ki in assay [3] was over 200 nM; in assay [4], 140 nM. Moreover, the “Selectivity Index” value in assay [5] is under 55.

In assay [4], `O=C(CCCN1CCC(O)(c2ccc(Cl)cc2)CC1)c1ccc(F)cc1` [HALOPERIDOL] gave a Ki of 175 nM.

`c1ccc2c(c1)CN(CCCN1CCc3[nH]c4ccccc4c3C1)C2`: the Ratio Ki in the assay on Jurkat [1] was 2.5. This molecule also gave an IC50 in assay [2] of 50000 nM. For the same molecule, the results for the Ki in assay [3] and in assay [4] were 72 nM and 180 nM, respectively. The “Selectivity Index” value in assay [5] came to 694.

`CN(CCCN1CCc2c([nH]c3ccccc23)C1c1ccccc1)Cc1ccccc1` (stereo unspecified): the Ratio Ki in the assay on Jurkat [1] turned out to be 23. In addition, in assay [2], inhibition was half-maximal at 9300 nM (IC50). The values for the Ki in assay [3] and in assay [4] were 4.3 nM and 100 nM, respectively. The “Selectivity Index” value in assay [5] was 2163.

In the case of `CN(CCCN1CCc2c([nH]c3ccccc23)C1c1ccccc1)CCc1ccccc1` (stereo unspecified), the Ratio Ki in the assay with Jurkat [1] was found to be 8. Moreover, the IC50 in assay [2] turned out to be 11800 nM. Further, the Ki in assay [3] stood at 11 nM; in assay [4] it was 93 nM. In addition, the “Selectivity Index” value in assay [5] is given as 1073.

Consider `CN(CCCn1c(=O)oc2cc3c(cc21)C(c1ccc(Cl)cc1)CC3=O)Cc1ccccc1` (stereo unspecified), for which the Ratio Ki in the assay on Jurkat [1] was 0.3. In assay [2], this molecule showed a half-inhibitory concentration (IC50) of 5000 nM. Moreover, the Ki in assay [3] turned out to be 160 nM; in assay [4], 50 nM. In addition, the “Selectivity Index” value in assay [5] worked out at 31.

Take `O=C1C2Cc3ccccc3CN2C(=O)N1CCCN1Cc2ccccc2C1` (stereo unspecified): the inhibition constant Ki is 416 nM in assay [6], 5.3 nM in assay [3] and 416 nM in assay [4]. Also, the Ratio Ki with Jurkat [1] came to 103; with Jurkat [7] it was 78.

Consider `CN(CCCN1c2ccccc2Oc2ccccc21)CCc1ccccc1`, for which the Ratio Ki in the assay on Jurkat [1] stood at 4. The same molecule displayed an IC50 in assay [2] of 46900 nM. In addition, the inhibition constant (Ki) in assay [3] was found to be 18 nM; in assay [4] it was 80 nM. Further, in assay [5], the “Selectivity Index” value is reported as 2606.

As for `CN(CCCN1C(=O)[C@H]2Cc3ccccc3CN2C1=O)Cc1ccccc1`, the Ki in assay [6] and in assay [4] was 764 nM in each case. The IC50 in assay [2] amounted to 19500 nM.

Turning to `c1ccc2c(c1)CN(CCCN1CCc3c([nH]c4ccccc34)C1)C2`, in the assay on Jurkat [1], the Ratio Ki came to 14. This molecule showed a half-maximal inhibitory concentration (IC50) in assay [2] of 24900 nM. The Ki in assay [3] amounted to 8 nM; in assay [4], 110 nM. The “Selectivity Index” value in assay [5] turned out to be 3112.

Regarding `c1ccc2c(c1)CN(CCCN1c3ccccc3Sc3ccccc31)C2`, the Ratio Ki in the assay with Jurkat [1] was determined as 8. This molecule also had a 50% inhibitory concentration (IC50) in assay [2] of 83300 nM. Moreover, the Ki in assay [3] worked out at 12 nM; in assay [4], 94 nM. For the same molecule, the “Selectivity Index” value in assay [5] is reported as 6942.

As to `CN(CCCN1CCc2[nH]c3ccccc3c2C1)Cc1ccccc1`, the Ratio Ki in the assay on Jurkat [1] was 7. The molecule also registered an IC50 in assay [2] of 16900 nM. Moreover, the inhibition constant Ki in assay [3] was determined as 18 nM; in assay [4] it was 130 nM. For the same molecule, the “Selectivity Index” value in assay [5] came out at 939.

On to `CN(CCCN1CCc2[nH]c3ccccc3c2C1)CCc1ccccc1`, for which, in the assay with Jurkat [1], the Ratio Ki was determined as 18. The molecule further displayed an IC50 in assay [2] of 33200 nM. The Ki amounted to 11 nM in assay [3] and 200 nM in assay [4]. In assay [5], the “Selectivity Index” value is 3018.

As for `CN(CCCn1c(=O)oc2cc3c(cc21)C(c1ccccc1)CC3=O)Cc1ccccc1` (stereo unspecified), in the assay with Jurkat [1], the Ratio Ki came out at 2.5. The molecule also gave an IC50 in assay [2] of over 100000 nM. The Ki in assay [3] came out at 72 nM; in assay [4] it was 180 nM. Besides, in assay [5], the “Selectivity Index” value is over 1389.

In the case of `CN(CCCN1CCc2oc3ccccc3c2C1)Cc1ccccc1`, the Ratio Ki with Jurkat [1] is under 5. Moreover, the IC50 in assay [2] was determined as 68900 nM. In addition, the results for the Ki in assay [3] and in assay [4] were 2 nM and under 10 nM, respectively. Moreover, the “Selectivity Index” value in assay [5] stood at 34450.

On to `c1ccc(C2c3[nH]c4ccccc4c3CCN2CCCN2Cc3ccccc3C2)cc1` (stereo unspecified), for which the Ratio Ki with Jurkat [1] amounted to 13. Moreover, in assay [2], half-maximal inhibition (IC50) required 18300 nM. Further, the Ki was 8.4 nM in assay [3] and 110 nM in assay [4]. In assay [5], the “Selectivity Index” value is on record as 2179.

With `CN(CCCN1c2ccccc2Sc2ccccc21)CCc1ccccc1`, in the assay with Jurkat [1], the Ratio Ki came to 28. Also, the concentration for half-maximal inhibition (IC50) in assay [2] was 8600 nM. Also, the values for the Ki in assay [3] and in assay [4] were 11 nM and 310 nM, respectively. The “Selectivity Index” value in assay [5] was determined as 782.

Take `CN(CCCN1CCc2c([nH]c3ccccc23)C1)Cc1ccccc1`: in the assay with Jurkat [1], the Ratio Ki was 2.4. The molecule further had an IC50 in assay [2] of 19700 nM. The Ki in assay [3] was 6.2 nM; in assay [4], 15 nM. Moreover, the “Selectivity Index” value in assay [5] is 3177.

For the molecule `CN(CCCN1CCc2c([nH]c3ccccc23)C1)CCc1ccccc1`, the Ratio Ki with Jurkat [1] was found to be 13. Further, the IC50 in assay [2] was 11600 nM. Moreover, the Ki in assay [3] was 7.2 nM; in assay [4] it was 91 nM. For the same molecule, the “Selectivity Index” value in assay [5] stood at 1611.

`c1ccc2c3c([nH]c2c1)CN(CCCN1CCCC1)CC3` returned an IC50 in assay [2] of 32900 nM. In addition, the Ki in assay [3] was over 200 nM; in assay [4] it was over 400 nM. For the same molecule, in assay [5], the “Selectivity Index” value is under 160.

For the molecule `c1ccc2c(c1)CN(CCCN1CCc3oc4ccccc4c3C1)C2`, the Ratio Ki in the assay on Jurkat [1] was 0.9. In assay [2], the 50% inhibitory concentration (IC50) amounted to 78900 nM. The figures for the Ki in assay [3] and in assay [4] were 11 nM and 9.9 nM, respectively. In assay [5], the “Selectivity Index” value amounted to 7173.

Consider `CN(CCCN1c2ccccc2Oc2ccccc21)Cc1ccccc1`, for which the Ratio Ki in the assay with Jurkat [1] is under 1. This molecule had an IC50 in assay [2] of 71900 nM. For the same molecule, the Ki in assay [3] is over 200 nM; in assay [4], 180 nM. For the same molecule, the “Selectivity Index” value in assay [5] is recorded as under 350.
